Experiments:
[1] = biological target: Histone deacetylase (HDAC1 and HDAC2) (Homo sapiens, UniProt Q13547+Q92769); experiment: Inhibition of HDAC1/2 in human HeLa cells nuclear extracts using acetylated histone peptide as substrate after 30 mins by Color de Lys assay; assay type: cell-based
[2] = test system: MDA-MB-231; experiment: Antiproliferative activity against human MDA-MB-231 cells after 48 hrs by MTT assay; assay type: functional, cell-based; details: MDA-MB-231, 48 h
[3] = Antiproliferative activity against human KG1 cells after 48 hrs by MTT assay; assay type: functional, cell-based; details: KG-1, 48 h
[4] = test system: PC-3; experiment: Antiproliferative activity against human PC3 cells after 48 hrs by MTT assay; assay type: functional, cell-based; details: PC-3, 48 h
[5] = test system: MDA-MB-231; experiment: Induction of apoptosis in human MDA-MB-231 cells assessed as late apoptotic cells at 1 uM after 24 hrs using Annexin V-FITC and propidium iodide staining by flow cytometry (reference value: 4.04%); assay type: functional
How it was run: (§1)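 MDA-MB-231 cells (1.2 × 10⁵) exposed to compound for 24 h, then harvested and washed in PBS. Cells resuspended in Annexin V-FITC binding buffer, stained with Annexin V-FITC plus propidium iodide for 10 min at room temperature, held on ice and analysed by flow cytometry.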

[6] = test system: MDA-MB-231; experiment: Induction of apoptosis in human MDA-MB-231 cells assessed as early apoptotic cells at 1 uM after 24 hrs using Annexin V-FITC and propidium iodide staining by flow cytometry (reference value: 2.60%); assay type: functional; how it was run: as §1
[7] = test system: MDA-MB-231; experiment: Induction of apoptosis in human MDA-MB-231 cells assessed as late apoptotic cells at 4 uM after 24 hrs using Annexin V-FITC and propidium iodide staining by flow cytometry (reference value: 4.04%); assay type: functional; how it was run: as §1
[8] = test system: MDA-MB-231; experiment: Induction of apoptosis in human MDA-MB-231 cells assessed as early apoptotic cells at 4 uM after 24 hrs using Annexin V-FITC and propidium iodide staining by flow cytometry (reference value: 2.60%); assay type: functional; how it was run: as §1
[9] = test system: MDA-MB-231; experiment: Induction of apoptosis in human MDA-MB-231 cells assessed as total apoptotic cells at 1 uM after 24 hrs using Annexin V-FITC and propidium iodide staining by flow cytometry; assay type: functional; how it was run: as §1

Row | SMILES | IC50 [1] | also measured
1 | O=C(CCN1C(=O)c2ccccc2S1(=O)=O)Nc1cccc(C(=O)NO)c1 | > 5 µM | 
2 | O=C(CCCN1C(=O)c2ccccc2S1(=O)=O)Nc1cccc(C(=O)NO)c1 | > 5 µM | 
3 | O=C(CCCCN1C(=O)c2ccccc2S1(=O)=O)Nc1cccc(C(=O)NO)c1 | > 5 µM | 
4 | O=C(CCCCCN1C(=O)c2ccccc2S1(=O)=O)Nc1cccc(C(=O)NO)c1 | > 5 µM | 
5 | O=C(CCCCCN1C(=O)c2ccc([N+](=O)[O-])cc2S1(=O)=O)Nc1cccc(C(=O)NO)c1 | > 5 µM | 
6 | O=C(CCN1C(=O)c2ccccc2S1(=O)=O)Nc1ccc(C(=O)NO)cc1 | 0.3 µM | 
7 | O=C(CCN1C(=O)c2ccc([N+](=O)[O-])cc2S1(=O)=O)Nc1ccc(C(=O)NO)cc1 | 2.02 µM | 
8 | O=C(CCN1C(=O)c2ccc(I)cc2S1(=O)=O)Nc1ccc(C(=O)NO)cc1 | 0.523 µM | 
9 | O=C(CCCN1C(=O)c2ccccc2S1(=O)=O)Nc1ccc(C(=O)NO)cc1 | 0.233 µM | IC50 [2]: 8.71 µM; IC50 [4]: > 25 µM; Activity [5]: 4.06%; Activity [6]: 3.44%; Activity [7]: 5.35%; Activity [8]: 4.7%; Activity [9]: 7.5%
10 | O=C(CCCN1C(=O)c2ccc([N+](=O)[O-])cc2S1(=O)=O)Nc1ccc(C(=O)NO)cc1 | 1.66 µM | 
11 | O=C(CCCN1C(=O)c2ccc(I)cc2S1(=O)=O)Nc1ccc(C(=O)NO)cc1 | 0.419 µM | 
12 | O=C(CCCN1C(=O)c2ccc(-c3ccccc3)cc2S1(=O)=O)Nc1ccc(C(=O)NO)cc1 | 1.51 µM | IC50 [2]: 9.9 µM; IC50 [3]: 11.6 µM; IC50 [4]: > 25 µM
13 | O=C(CCCCN1C(=O)c2ccc(I)cc2S1(=O)=O)Nc1ccc(C(=O)NO)cc1 | 0.305 µM | 
14 | O=C(CCCCN1C(=O)c2ccc(-c3ccccc3)cc2S1(=O)=O)Nc1ccc(C(=O)NO)cc1 | > 5 µM | 
15 | O=C(CCN1C(=O)c2ccccc2S1(=O)=O)NCc1ccc(C(=O)NO)cc1 | 2.79 µM | 
16 | O=C(CCCCN1C(=O)c2ccccc2S1(=O)=O)NCc1ccc(C(=O)NO)cc1 | 3.4 µM | 
17 | O=C(CCCCCN1C(=O)c2ccccc2S1(=O)=O)NCc1ccc(C(=O)NO)cc1 | 2.65 µM | 
18 | O=C(NO)c1ccc(CN2C(=O)c3ccccc3S2(=O)=O)cc1 | 1.398 µM | 
19 | O=C(CCCCCCC(=O)Nc1ccccc1)NO [VORINOSTAT] |  | Activity [5]: 3.32%; Activity [6]: 8%; Activity [7]: 7.66%; Activity [8]: 7.1%; Activity [9]: 11.32%

Further lines, with some results ahead:

Row | IC50 [1] | SMILES | also measured
20 | 1.7 µM | O=C(CCN1C(=O)c2ccc(-c3ccccc3)cc2S1(=O)=O)Nc1ccc(C(=O)NO)cc1 | IC50 [2]: 3.45 µM; IC50 [3]: 5.23 µM; IC50 [4]: 8.79 µM; Activity [5]: 7.49%; Activity [6]: 9.27%; Activity [7]: 9.86%; Activity [8]: 13.48%; Activity [9]: 16.76%
21 | > 5 µM | O=C(NO)c1ccc(CN2C(=O)c3ccc([N+](=O)[O-])cc3S2(=O)=O)cc1 | 
22 | 1.335 µM | O=C(NO)c1ccc(CN2C(=O)c3ccc(I)cc3S2(=O)=O)cc1 | 
23 | 0.386 µM | O=C(NO)c1ccc(CN2C(=O)c3ccc(-c4ccccc4)cc3S2(=O)=O)cc1 | 
24 | 0.38 µM | O=C(NO)c1ccc(CN2C(=O)c3ccc(NC(=O)c4ccccc4)cc3S2(=O)=O)cc1 | 
25 | > 5 µM | O=C(NO)c1ccc(CN2C(=O)c3ccc(NC(=O)c4ccc(-c5ccccc5)cc4)cc3S2(=O)=O)cc1 | 
26 | 1.71 µM | COc1cc(C(=O)Nc2ccc3c(c2)S(=O)(=O)N(Cc2ccc(C(=O)NO)cc2)C3=O)cc(OC)c1OC | 
27 | 1.413 µM | O=C(NO)c1ccc(CN2C(=O)c3ccc(NC(=O)c4ccc(C(F)(F)F)cc4)cc3S2(=O)=O)cc1 | 
28 | 0.646 µM | O=C(NO)c1ccc(CN2C(=O)c3ccc(NC(=O)c4ccc(F)cc4)cc3S2(=O)=O)cc1 | 
29 | 0.53 µM | O=C(Cc1ccccc1)Nc1ccc2c(c1)S(=O)(=O)N(Cc1ccc(C(=O)NO)cc1)C2=O | 
30 | 1.297 µM | Cc1ccc(/C=C/C(=O)Nc2ccc3c(c2)S(=O)(=O)N(Cc2ccc(C(=O)NO)cc2)C3=O)cc1 | 
